{"source": "ChEMBL document CHEMBL1649212", "about": "“AI-2/LuxS is involved in increased biofilm formation by Streptococcus intermedius in the presence of antibiotics” (2009)", "key": {"[1]": {"tested_on": "Streptococcus intermedius", "test": "Antimicrobial activity against Streptococcus intermedius SI006 planktonic cells harboring luxS mutant gene assessed as bacterial count at 0.08 ug/ml (Rvb =798.3 +/- 37.09 10^8 CFU/ml)", "assay_type": "functional"}, "[2]": {"tested_on": "Streptococcus intermedius", "test": "Antimicrobial activity against Streptococcus intermedius SI006 biofilm harboring luxS mutant gene assessed as biofilm bacterial count at 0.02 ug/ml in presence of 0.8 nM autoinducer 4,5-dihydroxy-2,3-pentanedione (Rvb =413.7 +/- 24.47 10^5 CFU/ml)", "assay_type": "functional"}, "[3]": {"tested_on": "Streptococcus intermedius", "test": "Antimicrobial activity against Streptococcus intermedius SI006 biofilm harboring luxS mutant gene assessed as biofilm bacterial count at 0.02 ug/ml (Rvb =310.8 +/- 17.10 10^5 CFU/ml)", "assay_type": "functional"}, "[4]": {"tested_on": "Streptococcus intermedius", "test": "Antimicrobial activity against Streptococcus intermedius SI006 biofilm harboring luxS mutant gene assessed as biofilm bacterial count at 0.04 ug/ml in presence of 0.8 nM autoinducer 4,5-dihydroxy-2,3-pentanedione (Rvb =413.7 +/- 24.47 10^5 CFU/ml)", "assay_type": "functional"}, "[5]": {"tested_on": "Streptococcus intermedius", "test": "Antimicrobial activity against Streptococcus intermedius NCTC 11324 planktonic cells assessed as bacterial count at 0.06 ug/ml (Rvb =771.7 +/- 35.14 10^8 CFU/ml)", "assay_type": "functional", "outline": "(§1)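 Planktonic wild-type cells were inoculated at ≈4 × 10^5 CFU/ml in TSB in ultra-low-binding plates. Media were without or with ampicillin (0.02 to 0.14 μg/ml), ciprofloxacin (0.10 to 0.35 μg/ml) or tetracycline (0.03 to 0.20 μg/ml). After 12 h at 37°C in 5% CO2 aerobic air, CFU were counted, run in parallel with the BacTiter-Glo ATP assay. Experiments were done three times in two parallels.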"}, "[6]": {"tested_on": "Streptococcus intermedius", "test": "Antimicrobial activity against Streptococcus intermedius SI006 planktonic cells harboring luxS mutant gene assessed as bacterial count at 0.10 ug/ml (Rvb =798.3 +/- 37.09 10^8 CFU/ml)", "assay_type": "functional"}, "[7]": {"tested_on": "Streptococcus intermedius", "test": "Antimicrobial activity against Streptococcus intermedius NCTC 11324 biofilm assessed as biofilm bacterial count at 0.04 ug/ml (Rvb =402.9 +/- 26.88 10^5 CFU/ml)", "assay_type": "functional"}, "[8]": {"tested_on": "Streptococcus intermedius", "test": "Antimicrobial activity against Streptococcus intermedius SI006 planktonic cells harboring luxS mutant gene assessed as bacterial count at 0.12 ug/ml (Rvb =798.3 +/- 37.09 10^8 CFU/ml)", "assay_type": "functional"}, "[9]": {"tested_on": "Streptococcus intermedius", "test": "Antimicrobial activity against Streptococcus intermedius NCTC 11324 planktonic cells assessed as bacterial count at 0.08 ug/ml (Rvb =771.7 +/- 35.14 10^8 CFU/ml)", "assay_type": "functional", "outline": "as §1"}, "[10]": {"tested_on": "Streptococcus intermedius", "test": "Antimicrobial activity against Streptococcus intermedius NCTC 11324 planktonic cells assessed as bacterial count at 0.10 ug/ml (Rvb =771.7 +/- 35.14 10^8 CFU/ml)", "assay_type": "functional", "outline": "as §1"}, "[11]": {"tested_on": "Streptococcus intermedius", "test": "Antimicrobial activity against Streptococcus intermedius NCTC 11324 assessed as biofilm formation at 0.04 to 0.10 ug/ml", "assay_type": "functional, organism-based", "outline": "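Wild-type NCTC 11324 was grown overnight in TSB and inoculated into TSB with ampicillin (0.02 to 0.10 μg/ml), ciprofloxacin (0.10 to 0.28 μg/ml) or tetracycline (0.05 to 0.30 μg/ml), added at time zero. Wells held plastic coverslips and were incubated 12 h at 37°C in 5% CO2 aerobic air. Biofilm was measured as described previously. Experiments were done three times in three parallels.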"}, "[12]": {"tested_on": "Streptococcus intermedius", "test": "Antimicrobial activity against Streptococcus intermedius SI006 biofilm harboring luxS mutant gene assessed as biofilm bacterial count at 0.06 ug/ml in presence of 0.8 nM autoinducer 4,5-dihydroxy-2,3-pentanedione (Rvb =413.7 +/- 24.47 10^5 CFU/ml)", "assay_type": "functional"}, "[13]": {"tested_on": "Streptococcus intermedius", "test": "Antimicrobial activity against Streptococcus intermedius SI006 planktonic cells harboring luxS mutant gene assessed as bacterial count at 0.10 ug/ml in presence of 0.8 nM autoinducer 4,5-dihydroxy-2,3-pentanedione (Rvb =793.3 +/- 42.40 10^8 CFU/ml)", "assay_type": "functional"}, "[14]": {"tested_on": "Streptococcus intermedius", "test": "Antimicrobial activity against Streptococcus intermedius NCTC 11324 biofilm assessed as biofilm bacterial count at 0.02 ug/ml (Rvb =402.9 +/- 26.88 10^5 CFU/ml)", "assay_type": "functional"}, "[15]": {"tested_on": "Streptococcus intermedius", "test": "Antimicrobial activity against Streptococcus intermedius SI006 planktonic cells harboring luxS mutant gene assessed as bacterial count at 0.06 ug/ml (Rvb =798.3 +/- 37.09 10^8 CFU/ml)", "assay_type": "functional"}, "[16]": {"tested_on": "Streptococcus intermedius", "test": "Antimicrobial activity against Streptococcus intermedius SI006 biofilm harboring luxS mutant gene assessed as biofilm bacterial count at 0.04 ug/ml (Rvb =310.8 +/- 17.10 10^5 CFU/ml)", "assay_type": "functional"}, "[17]": {"tested_on": "Streptococcus intermedius", "test": "Antimicrobial activity against Streptococcus intermedius NCTC 11324 biofilm assessed as biofilm bacterial count at 0.06 ug/ml (Rvb =402.9 +/- 26.88 10^5 CFU/ml)", "assay_type": "functional"}, "[18]": {"tested_on": "Streptococcus intermedius", "test": "Antimicrobial activity against Streptococcus intermedius SI006 biofilm harboring luxS mutant gene assessed as biofilm bacterial count at 0.06 ug/ml (Rvb =310.8 +/- 17.10 10^5 CFU/ml)", "assay_type": "functional"}, "[19]": {"tested_on": "Streptococcus intermedius", "test": "Antimicrobial activity against Streptococcus intermedius NCTC 11324 planktonic cells assessed as bacterial count at 0.12 ug/ml (Rvb =771.7 +/- 35.14 10^8 CFU/ml)", "assay_type": "functional", "outline": "as §1"}, "[20]": {"tested_on": "Streptococcus intermedius", "test": "Antimicrobial activity against Streptococcus intermedius SI006 planktonic cells harboring luxS mutant gene assessed as bacterial count at 0.06 ug/ml in presence of 0.8 nM autoinducer 4,5-dihydroxy-2,3-pentanedione (Rvb =793.3 +/- 42.40 10^8 CFU/ml)", "assay_type": "functional"}, "[21]": {"tested_on": "Streptococcus intermedius", "test": "Antimicrobial activity against Streptococcus intermedius NCTC 11324 assessed as growth inhibition at 0.16 ug/ml", "assay_type": "functional", "outline": "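Broth microdilution MIC in ultra-low-binding 96-well plates, inoculum ≈4 × 10^5. Growth was read at 595 nm, and the MIC was taken as the lowest antibiotic concentration inhibiting growth.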"}, "[22]": {"tested_on": "Streptococcus intermedius", "test": "Antimicrobial activity against Streptococcus intermedius SI006 planktonic cells harboring luxS mutant gene assessed as bacterial count at 0.12 ug/ml in presence of 0.8 nM autoinducer 4,5-dihydroxy-2,3-pentanedione (Rvb =793.3 +/- 42.40 10^8 CFU/ml)", "assay_type": "functional"}, "[23]": {"tested_on": "Streptococcus intermedius", "test": "Antimicrobial activity against Streptococcus intermedius SI006 planktonic cells harboring luxS mutant gene assessed as bacterial count at 0.08 ug/ml in presence of 0.8 nM autoinducer 4,5-dihydroxy-2,3-pentanedione (Rvb =793.3 +/- 42.40 10^8 CFU/ml)", "assay_type": "functional"}}, "note": "Calls of active or inactive are those of the source. The calls are words filed in the database; no cut-off is given here.", "data": [{"smiles": "CC1(C)S[C@@H]2[C@H](NC(=O)[C@H](N)c3ccccc3)C(=O)N2[C@H]1C(=O)O", "note": "[AMPICILLIN]", "values": [{"measurement": "CFU", "setting": "[1]", "result": 16.4, "unit": "×10⁸ /ml"}, {"measurement": "CFU", "setting": "[2]", "result": 459.5, "unit": "×10⁵ /ml"}, {"measurement": "CFU", "setting": "[3]", "result": 324.1, "unit": "×10⁵ /ml"}, {"measurement": "CFU", "setting": "[4]", "result": 686, "unit": "×10⁵ /ml"}, {"measurement": "CFU", "setting": "[5]", "result": 61.2, "unit": "×10⁸ /ml"}, {"measurement": "CFU", "setting": "[6]", "result": 10.3, "unit": "×10⁸ /ml"}, {"measurement": "CFU", "setting": "[7]", "result": 621.6, "unit": "×10⁵ /ml"}, {"measurement": "CFU", "setting": "[8]", "result": 8.5, "unit": "×10⁸ /ml"}, {"measurement": "CFU", "setting": "[9]", "result": 43.3, "unit": "×10⁸ /ml"}, {"measurement": "CFU", "setting": "[10]", "result": 45.3, "unit": "×10⁸ /ml"}, {"measurement": "Activity", "setting": "[11]", "result": "inactive"}, {"measurement": "CFU", "setting": "[12]", "result": 819.2, "unit": "×10⁵ /ml"}, {"measurement": "CFU", "setting": "[13]", "result": 39.6, "unit": "×10⁸ /ml"}, {"measurement": "CFU", "setting": "[14]", "result": 486.2, "unit": "×10⁵ /ml"}, {"measurement": "CFU", "setting": "[15]", "result": 41.8, "unit": "×10⁸ /ml"}, {"measurement": "CFU", "setting": "[16]", "result": 268.6, "unit": "×10⁵ /ml"}, {"measurement": "CFU", "setting": "[17]", "result": 894.7, "unit": "×10⁵ /ml"}, {"measurement": "CFU", "setting": "[18]", "result": 162.1, "unit": "×10⁵ /ml"}, {"measurement": "CFU", "setting": "[19]", "result": 20.7, "unit": "×10⁸ /ml"}, {"measurement": "CFU", "setting": "[20]", "result": 48.7, "unit": "×10⁸ /ml"}, {"measurement": "Activity", "setting": "[21]", "result": 0.16, "unit": "µg/mL"}, {"measurement": "CFU", "setting": "[22]", "result": 18.4, "unit": "×10⁸ /ml"}, {"measurement": "CFU", "setting": "[23]", "result": 39.1, "unit": "×10⁸ /ml"}]}]}
